# In ChEMBL document CHEMBL4814002, “Synthesis, biological evaluation, and docking studies of novel pyrrolo[2,3-b]pyridine derivatives as both ectonucleotide pyrophosphatase/phosphodiesterase inhibitors and antiproliferative agents” (Eur J Med Chem, 2021):
# Active and inactive are the calls of the source. The calls are words filed in the database; no cut-off is given here.
# Experiments:
# [1] = biological target: T1, Ectonucleotide pyrophosphatase/phosphodiesterase family member 1 (Homo sapiens, UniProt P22413); assay: Inhibition of human NPP1 transfected in COS7 cells using pNP-TMP as substrate incubated for 35 mins; assay type: cell-based
# T1 sequence (P22413 whole entry): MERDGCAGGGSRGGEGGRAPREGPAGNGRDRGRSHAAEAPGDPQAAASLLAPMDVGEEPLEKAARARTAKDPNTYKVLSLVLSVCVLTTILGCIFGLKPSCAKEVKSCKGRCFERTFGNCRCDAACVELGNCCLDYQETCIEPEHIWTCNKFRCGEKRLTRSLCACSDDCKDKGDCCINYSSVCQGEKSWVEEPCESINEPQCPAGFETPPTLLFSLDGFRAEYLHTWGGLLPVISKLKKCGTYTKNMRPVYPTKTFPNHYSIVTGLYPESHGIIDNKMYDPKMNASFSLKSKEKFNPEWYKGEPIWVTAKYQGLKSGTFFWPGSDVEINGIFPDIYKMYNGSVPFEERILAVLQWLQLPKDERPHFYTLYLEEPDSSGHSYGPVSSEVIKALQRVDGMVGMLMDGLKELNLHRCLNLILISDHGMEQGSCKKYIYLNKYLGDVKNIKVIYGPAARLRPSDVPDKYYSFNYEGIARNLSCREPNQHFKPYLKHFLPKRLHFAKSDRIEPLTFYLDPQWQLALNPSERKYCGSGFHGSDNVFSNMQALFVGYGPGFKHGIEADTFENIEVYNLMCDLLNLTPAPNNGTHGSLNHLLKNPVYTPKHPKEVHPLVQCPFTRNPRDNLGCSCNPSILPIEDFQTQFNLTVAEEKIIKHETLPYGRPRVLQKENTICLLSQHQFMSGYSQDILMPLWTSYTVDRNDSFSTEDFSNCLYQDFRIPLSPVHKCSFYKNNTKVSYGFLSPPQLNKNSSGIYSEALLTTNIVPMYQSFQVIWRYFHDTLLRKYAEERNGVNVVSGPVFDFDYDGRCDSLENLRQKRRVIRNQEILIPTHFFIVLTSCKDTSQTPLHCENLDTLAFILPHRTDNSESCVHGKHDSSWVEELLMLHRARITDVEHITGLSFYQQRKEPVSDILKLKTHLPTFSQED
# [2] = biological target: T2, Ectonucleotide pyrophosphatase/phosphodiesterase family member 3 (Homo sapiens, UniProt O14638); assay: Inhibition of human NPP3 transfected in COS7 cells using pNP-TMP as substrate incubated for 35 mins; assay type: cell-based
# T2 sequence (O14638 whole entry): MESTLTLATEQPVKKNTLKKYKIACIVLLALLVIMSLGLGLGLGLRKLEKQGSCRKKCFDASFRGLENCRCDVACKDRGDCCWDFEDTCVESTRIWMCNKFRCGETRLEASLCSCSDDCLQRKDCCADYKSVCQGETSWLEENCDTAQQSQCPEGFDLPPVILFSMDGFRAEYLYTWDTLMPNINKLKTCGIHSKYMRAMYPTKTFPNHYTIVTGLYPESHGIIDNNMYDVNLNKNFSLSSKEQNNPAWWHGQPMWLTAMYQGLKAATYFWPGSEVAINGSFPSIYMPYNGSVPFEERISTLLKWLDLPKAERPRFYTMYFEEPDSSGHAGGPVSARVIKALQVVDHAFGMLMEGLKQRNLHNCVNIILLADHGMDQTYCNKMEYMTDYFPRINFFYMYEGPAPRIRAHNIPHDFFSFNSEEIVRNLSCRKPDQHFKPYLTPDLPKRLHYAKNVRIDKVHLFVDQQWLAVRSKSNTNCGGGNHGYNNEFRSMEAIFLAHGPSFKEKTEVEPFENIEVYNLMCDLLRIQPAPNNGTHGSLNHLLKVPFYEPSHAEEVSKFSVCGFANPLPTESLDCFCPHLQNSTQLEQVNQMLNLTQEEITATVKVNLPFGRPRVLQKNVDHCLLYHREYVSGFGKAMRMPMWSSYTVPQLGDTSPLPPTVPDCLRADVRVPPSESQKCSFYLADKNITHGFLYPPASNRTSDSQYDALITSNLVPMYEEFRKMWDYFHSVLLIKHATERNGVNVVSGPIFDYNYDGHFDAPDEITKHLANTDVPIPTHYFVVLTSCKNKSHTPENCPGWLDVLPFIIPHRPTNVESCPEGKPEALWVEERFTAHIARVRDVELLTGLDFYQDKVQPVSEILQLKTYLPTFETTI
# [3] = test system: MCF7; assay: Antiproliferative activity against human MCF7 cells assessed as reduction in cell growth at 10 uM incubated for 24 hrs by MTT assay relative to control; assay type: functional
# In short: (§1)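 MTT assay. Cells seeded at 4 × 10^4 per well and incubated overnight. Treated 24 h; DMSO served as negative control and doxorubicin as positive control. MTT dye 0.5 mg/mL added for 2 h at 37 °C, formazan dissolved in DMSO, absorbance read at 570 nm. Single-concentration screen at 10; dose-dependent dilutions gave IC50. WI-38 fibroblasts grown in DMEM with 10% FBS and 1% penicillin/streptomycin. Triplicate means ± S.E.M.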
# [4] = test system: HT-29; assay: Antiproliferative activity against human HT-29 cells assessed as reduction in cell growth at 10 uM incubated for 24 hrs by MTT assay relative to control; assay type: functional; in short: as §1
# [5] = biological target: T1, Ectonucleotide pyrophosphatase/phosphodiesterase family member 1; assay: Inhibition of NPP1 (unknown origin) transfected in COS7 cells using pNP-TMP as substrate incubated for 35 mins by spectrophotometric method; assay type: cell-based
# In short: (§2)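 Human NPP1 or NPP3 expressed in COS-7 cells by plasmid/Lipofectamine transfection, harvested 48-72 h later. Membrane fractions prepared by sonication and 300 g centrifugation, stored with 7.5% glycerol; protein measured by Bradford. Assay buffer: 50 mM Tris-HCl, 5 mM MgCl2, 0.1 mM ZnCl2, pH 9.5. Triplicates ± S.E.M.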
# [6] = test system: MCF7; assay: Antiproliferative activity against human MCF7 cells assessed as reduction in cell growth at 100 uM incubated for 24 hrs by MTT assay relative to control; assay type: functional
# [7] = biological target: T3, Ectonucleotide pyrophosphatase/phosphodiesterase family member 1 (Homo sapiens) (UniProt P22413); assay: Inhibition of human NPP1 transfected in COS7 cells at 100 uM using pNP-TMP as substrate incubated for 35 mins relative to control; assay type: cell-based; in short: as §2
# T3 sequence (whole entry): T1 sequence (P22413 whole entry)
# [8] = biological target: T4, Ectonucleotide pyrophosphatase/phosphodiesterase family member 3 (Homo sapiens) (UniProt O14638); assay: Inhibition of human NPP3 transfected in COS7 cells at 100 uM using pNP-TMP as substrate incubated for 35 mins relative to control; assay type: cell-based; in short: as §2
# T4 sequence (whole entry): T2 sequence (O14638 whole entry)
# [9] = test system: HT-29; assay: Antiproliferative activity against human HT-29 cells assessed as reduction in cell growth incubated for 24 hrs by MTT assay; assay type: functional, cell-based; conditions: HT-29, 24 h
# In short: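 HT-29 colon cancer cells seeded per well and incubated overnight, then exposed for 24 h to serial dilutions of compound (10 mM DMSO stock diluted in medium), with doxorubicin and DMSO controls. MTT (0.5 mg/mL) added for 2 h at 37 °C, formazan dissolved in DMSO, absorbance read at 570 nm. IC50 from triplicate assays, mean ± S.E.M.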
# [10] = test system: WI-38; assay: Cytotoxicity against human WI-38 cells assessed as reduction in cell growth incubated for 24 hrs by MTT assay; assay type: cell-based; conditions: WI-38, 24 h; in short: as §1
# [11] = Toxicity in BALB/c mouse assessed as glucose level at 10 mg/kg, ip measured at 0 hrs (reference value: 106 to 141 mg/dl); assay type: organism-based; conditions: in vivo
# In short: (§3)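 Male BALB/c mice weighing 30-35 g, five per group. Given i.p. at 10 or 20 mg/kg in (2-hydroxypropyl)-β-cyclodextrin solution. Control group received vehicle alone. Blood glucose (mg/dL) measured at 0, 30, 60, 90 and 120 min after injection.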
# [12] = Toxicity in BALB/c mouse assessed as glucose level at 20 mg/kg, ip measured at 0 hrs (reference value: 106 to 141 mg/dl); assay type: organism-based; conditions: in vivo; in short: as §3
# [13] = Toxicity in BALB/c mouse assessed as glucose level at 10 mg/kg, ip measured at 30 mins (reference value: 106 to 141 mg/dl); conditions: in vivo
# [14] = Toxicity in BALB/c mouse assessed as glucose level at 10 mg/kg, ip measured at 60 mins (reference value: 106 to 141 mg/dl); conditions: in vivo
# [15] = Toxicity in BALB/c mouse assessed as glucose level at 10 mg/kg, ip measured at 90 mins (reference value: 106 to 141 mg/dl); conditions: in vivo
# [16] = Toxicity in BALB/c mouse assessed as glucose level at 20 mg/kg, ip measured at 30 mins (reference value: 106 to 141 mg/dl); conditions: in vivo
# [17] = Toxicity in BALB/c mouse assessed as glucose level at 20 mg/kg, ip measured at 60 mins (reference value: 106 to 141 mg/dl); conditions: in vivo
# [18] = Toxicity in BALB/c mouse assessed as glucose level at 20 mg/kg, ip measured at 90 mins (reference value: 106 to 141 mg/dl); conditions: in vivo
# [19] = Toxicity in BALB/c mouse assessed as glucose level at 10 mg/kg, ip measured at 120 mins (reference value: 106 to 141 mg/dl); conditions: in vivo
# [20] = Toxicity in BALB/c mouse assessed as glucose level at 20 mg/kg, ip measured at 120 mins (reference value: 106 to 141 mg/dl); conditions: in vivo
# [21] = biological target: T4, Ectonucleotide pyrophosphatase/phosphodiesterase family member 3 (Homo sapiens); assay: Competitive inhibition of human NPP3 transfected in COS7 cells at 0.1 to 1 uM using pNP-TMP as substrate incubated for 35 mins by Lineweaver-Burk plot analysis; assay type: cell-based; conditions: dose 0.1-1 µM
# In short: (§4)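 Kinetics with pNP-TMP at 0.0, 1.25, 2.50, 5.0, 7.5 and 10.0 mM in Tris-HCl 50 mM, MgCl2 5 mM, ZnCl2 0.1 mM, pH 9.5. Incubated at 37 °C and read over 35 min at 5-min intervals. Enzyme from transfected COS-7 membrane fractions.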
# [22] = biological target: T2, Ectonucleotide pyrophosphatase/phosphodiesterase family member 3; assay: Inhibition of NPP3 (unknown origin) transfected in COS7 cells using pNP-TMP as substrate incubated for 35 mins by spectrophotometric method; assay type: cell-based; in short: as §2
# [23] = biological target: T3, Ectonucleotide pyrophosphatase/phosphodiesterase family member 1 (Homo sapiens); assay: Non-competitive inhibition of human NPP1 transfected in COS7 cells at 0.5 to 1.5 uM using pNP-TMP as substrate incubated for 35 mins by Lineweaver-Burk plot analysis; assay type: cell-based; conditions: dose 0.5-1.5 µM; in short: as §4
# [24] = test system: MCF7; assay: Antiproliferative activity against human MCF7 cells assessed as reduction in cell growth incubated for 24 hrs by MTT assay; assay type: functional, cell-based; conditions: MCF7, 24 h; in short: as §1
IC50 [1],IC50 [2],Compound,inhibition at 10 µM [3],inhibition at 10 µM [4],other results
1080 nM,26100 nM,O=C(NS(=O)(=O)c1ccccc1)n1ccc2c(Cl)ccnc21,3.32%,47.6%,
,,COc1ccc(-c2nn(-c3cccc(NS(=O)(=O)c4ccc(C)cc4)c3)cc2-c2ccncc2)cc1Cl,,,IC50 [5]: 180 nM; inhibition at 100 µM [6]: 40.3%
,3720 nM,Cc1ccc(S(=O)(=O)NC(=O)n2ccc3cccnc32)cc1,20.3%,33.4%,inhibition [7]: 47.9%
,,O=C(NS(=O)(=O)c1ccc2ccccc2c1)n1ccc2cccnc21,1.9%,16.2%,inhibition [7]: 48.6%; inhibition [8]: 44.1%
1550 nM,590 nM,Cc1ccc(S(=O)(=O)NC(=O)n2ccc3cc(Br)cnc32)cc1,28%,82.4%,IC50 [9]: 1580 nM; IC50 [10]: 18400 nM; Activity [11]: 108 mg/dL; Activity [12]: 114 mg/dL; Activity [13]: 103 mg/dL; Activity [14]: 122 mg/dL; Activity [15]: 124 mg/dL; Activity [16]: 113 mg/dL; Activity [17]: 114 mg/dL; Activity [18]: 128 mg/dL; Activity [19]: 121 mg/dL; Activity [20]: 121 mg/dL
4500 nM,,O=C(NS(=O)(=O)c1ccccc1)n1ccc2cccnc21,18.9%,23.6%,inhibition [8]: 37.5%
1150 nM,2130 nM,O=C(NS(=O)(=O)c1cccc([N+](=O)[O-])c1)n1ccc2cc(Br)cnc21,43%,58.5%,
178000 nM,25300 nM,O=C(NS(=O)(=O)c1ccc2ccccc2c1)n1ccc2cc(Br)cnc21,28.8%,60.1%,
2770 nM,550 nM,CN(C)c1ccnc2c1ccn2C(=O)NS(=O)(=O)c1ccccc1,26.9%,17.6%,inhibition [21]: Active
3290 nM,1310 nM,O=C(NS(=O)(=O)c1ccc2ccccc2c1)n1ccc2c(Cl)ccnc21,28.6%,58.2%,
,,Cc1ccc(S(=O)(=O)NC(=O)n2ccc3c(N(C)C)ccnc32)cc1,5.6%,21.4%,inhibition [7]: 41.5%; inhibition [8]: 45.7%
10400 nM,880 nM,O=C(NS(=O)(=O)c1ccc(Cl)cc1)n1ccc2cccnc21,33.5%,54.4%,
,,COc1cccc2c1C(=O)c1c(O)c3c(c(O)c1C2=O)C[C@@](O)(C(=O)CO)C[C@@H]3O[C@H]1C[C@H](N)[C@H](O)[C@H](C)O1 [DOXORUBICIN],96.8%,94.3%,IC50 [9]: 1400 nM; IC50 [10]: 1960 nM
8300 nM,2010 nM,O=C(NS(=O)(=O)c1ccccc1)n1ccc2cc(Br)cnc21,16.8%,14.6%,
,,Oc1ccc(-c2nn(-c3cccc(NC(=S)Nc4ccccc4)c3)cc2-c2ccncc2)cc1Cl,,,IC50 [22]: 210 nM; inhibition at 100 µM [6]: 35.6%
800 nM,1170 nM,O=C(NS(=O)(=O)c1cccc([N+](=O)[O-])c1)n1ccc2cccnc21,70.7%,18.9%,inhibition [23]: Active; IC50 [24]: 4700 nM; IC50 [10]: > 20000 nM
